MIC data for eight compounds are collected here from ChEMBL document CHEMBL1154578, “Aminosterols from the dogfish shark Squalus acanthias” (2000).

Common to all, as to type: functional
One test concerns Staphylococcus aureus. Nature of the test: Antimicrobial activity against Staphylococcus aureus ATCC 29218. The conditions noted are these: ATCC 29213, in the assay text read “ATCC 29213” for “ATCC 29218”. The gist of the method: (§1)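 Broth microdilution MIC: log-phase microbes at (0.9-1.1) × 10⁵ cfu/mL in 0.5× trypticase soy broth, exposed to increasing amounts of aminosterol in microtiter plates, incubated at 37 °C for 18-24 h. Aminosterol starting solutions at 2 mg/mL in 250 mM sodium acetate, pH 6.6.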

Another test relates to Escherichia coli. Nature of the test: Antimicrobial activity against Escherichia coli ATCC 25922. The method, boiled down:
as §1

The test system of a further test is Pseudomonas aeruginosa. Nature of the test: Antimicrobial activity against Pseudomonas aeruginosa ATCC 27853. The method, boiled down: as §1
A further test has as its system Candida albicans. Nature of the test: Antimicrobial activity against Candida albicans ATCC 90028. The method, boiled down:
as §1

Each structure is given as a SMILES string. ≈ marks a conversion by molar mass, not a printed value.

What is called MIC is the smallest concentration in the dilution series that meets the test's criterion for growth inhibition. Read a low MIC as a more susceptible organism. `C=C(C)C(=O)CC[C@@H](C)[C@H]1CC[C@H]2[C@@H]3[C@H](O)C[C@H]4C[C@@H](NCCCNCCCCN)CC[C@]4(C)[C@H]3CC[C@]12C`: the MIC against Staphylococcus aureus amounted to 2 µg/mL (≈ 3.68 µM); in the test on Escherichia coli, 16 µg/mL (≈ 29.4 µM); in the test with Pseudomonas aeruginosa, 16 µg/mL (≈ 29.4 µM); in the test on Candida albicans, 2 µg/mL (≈ 3.68 µM).
Regarding `CC(COS(=O)(=O)O)C(=O)CC[C@@H](C)[C@H]1CC[C@H]2[C@@H]3[C@H](O)C[C@H]4C[C@@H](NCCCNCCCCN)CC[C@]4(C)[C@H]3CC[C@]12C` (some centres not stated), the MIC is 8 µg/mL (≈ 12.5 µM) against Staphylococcus aureus, 128 µg/mL (≈ 199 µM) in the test with Escherichia coli, 128 µg/mL (≈ 199 µM) with Pseudomonas aeruginosa and 32 µg/mL (≈ 49.8 µM) against Candida albicans.
In the case of `CC(COS(=O)(=O)O)[C@H](O)CC[C@@H](C)[C@H]1CC[C@H]2[C@@H]3[C@H](O)C[C@H]4C[C@@H](NCCCNCCCCN)CC[C@]4(C)[C@H]3CC[C@]12C` (some centres not stated), the MIC in the test with Staphylococcus aureus was 4 µg/mL (≈ 6.21 µM); against Escherichia coli, 128 µg/mL (≈ 199 µM); against Pseudomonas aeruginosa, 32 µg/mL (≈ 49.7 µM); against Candida albicans, 16 µg/mL (≈ 24.8 µM).
The corresponding values for `CC(CSCC(N)C(=O)O)C(=O)CC[C@@H](C)[C@H]1CC[C@H]2[C@@H]3[C@H](O)C[C@H]4C[C@@H](NCCCNCCCCN)CC[C@]4(C)[C@H]3CC[C@]12C` (some centres not stated) are 8 µg/mL (≈ 12 µM), 256 µg/mL (≈ 385 µM), 256 µg/mL (≈ 385 µM) and 128 µg/mL (≈ 192 µM).
In the case of `CC(C)[C@](CO)(CC[C@@H](C)[C@H]1CC[C@H]2[C@@H]3[C@H](O)C[C@H]4C[C@@H](NCCCNCCCCN)CC[C@]4(C)[C@H]3CC[C@]12C)OS(=O)(=O)O`, the MIC with Staphylococcus aureus worked out at 2 µg/mL (≈ 3.04 µM); against Escherichia coli, 8 µg/mL (≈ 12.2 µM); against Pseudomonas aeruginosa it was 16 µg/mL (≈ 24.3 µM); against Candida albicans, 32 µg/mL (≈ 48.6 µM).
The corresponding values for `CC(C)[C@@H](CC[C@@H](C)[C@H]1CC[C@H]2[C@@H]3[C@H](O)C[C@H]4C[C@@H](NCCCNCCCCN)CC[C@]4(C)[C@H]3C[C@H](O)[C@]12C)OS(=O)(=O)O` are 8 µg/mL (≈ 12.4 µM), 16 µg/mL (≈ 24.8 µM), 16 µg/mL (≈ 24.8 µM) and 32 µg/mL (≈ 49.7 µM).
The corresponding values for `CC(C)[C@@H](CC[C@@H](C)[C@H]1CC[C@H]2[C@@H]3[C@H](O)C[C@H]4C[C@@H](NCCCNCCCCN)CC[C@]4(C)[C@H]3CC[C@]12C)OS(=O)(=O)O` [SQUALAMINE] are 1 µg/mL (≈ 1.59 µM), 4 µg/mL (≈ 6.37 µM), 16 µg/mL (≈ 25.5 µM) and 16 µg/mL (≈ 25.5 µM).
On to `CC(C)[C@@H](CC[C@@H](C)[C@H]1CC[C@H]2[C@@H]3[C@H](O)C[C@H]4C[C@@H](NCCCNCCCCNCCCN)CC[C@]4(C)[C@H]3CC[C@]12C)OS(=O)(=O)O` [TRODUSQUEMINE], for which the MIC against Staphylococcus aureus was found to be 1 µg/mL (≈ 1.46 µM); in the test on Escherichia coli, 1 µg/mL (≈ 1.46 µM); with Pseudomonas aeruginosa, 4 µg/mL (≈ 5.84 µM); with Candida albicans it was 4 µg/mL (≈ 5.84 µM).
